This is an account of results in ChEMBL document CHEMBL1158829, “Oxygenated pimarane diterpenes from Kaempferia marginata” (J Nat Prod, 2005).

Test [1] deals with Mycobacterium tuberculosis. Kind of test: Antitubercular activity against Mycobacterium tuberculosis H37Ra after 4 days by microplate alamar blue assay. Format: functional. As to conditions: 96 h. The gist of the method: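 Mycobacterium tuberculosis H37Ra tested by Microplate Alamar Blue Assay, reporting minimum inhibitory concentration (MIC). Rifampicin, kanamycin and isoniazid were the positive controls.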
On the technique in general: Alamar Blue is a resazurin reagent that responds to reducing activity.

Another test deals with Plasmodium falciparum. As to the kind of experiment: Antimalarial activity against multidrug-resistant Plasmodium falciparum K1 after 42 hrs by [3H]hypoxanthine uptake. Format: functional, organism-based. The gist of the method: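 Plasmodium falciparum K1 (multidrug-resistant) was kept in continuous culture. In vitro activity was quantified with a microculture radioisotope technique.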

Another test concerns Candida albicans. Kind of test: Antifungal activity against Candida albicans ATCC 90028 by XTT assay. Type of test: functional, organism-based. The procedure, abridged:
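Candida albicans ATCC 90028 tested by a tetrazolium/formazan colorimetric method, with IC50 as the read-out. Amphotericin B served as the positive control and DMSO as the negative control.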
Background: Formazan colour is commonly taken as a measure of viable cells.

Converted amounts (≈) assume the structure as drawn.

For orientation: MIC means the smallest concentration in the dilution series that meets the test's criterion for growth inhibition. High values mean a less susceptible organism, low ones a more susceptible organism. Regarding `C=C[C@]1(C)C=C2C(=O)C[C@H]3C(C)(C)C[C@H](O)[C@H](O)[C@]3(C)[C@H]2CC1`, the MIC in test [1] was greater than 100 µg/mL.
Same read-out and setting: for `C=C[C@]1(C)C=C2CC[C@]3(C)[C@](C)(CCC[C@]3(C)O)[C@@]2(C)CC1` the value was 25 µg/mL (≈ 82.6 µM); for `C=C[C@]1(C)C=C2[C@H](O)C[C@H]3C(C)(C)CC[C@H](O)[C@]3(C)[C@H]2[C@H](O)C1`, greater than 100 µg/mL.
The term IC50 denotes the point on the concentration scale where inhibition reaches its midpoint. Read a low IC50 as higher potency. Consider `C=C[C@]1(C)C=C2CC[C@H]3C(C)(C)C[C@H](O)[C@H](O)[C@]3(C)[C@H]2[C@H](O)C1`, for which the values for the IC50 in the test on Plasmodium falciparum and with Candida albicans were 8.8 µg/mL (≈ 27.5 µM) and 17.5 µg/mL (≈ 54.6 µM), respectively. This molecule also gave an MIC in test [1] greater than 100 µg/mL.
In the test with Plasmodium falciparum, `C=C[C@]1(C)C=C2CC[C@H]3C(C)(C)CC[C@H](O)[C@]3(C)[C@H]2[C@H](O)C1` gave an IC50 of 3.2 µg/mL (≈ 10.5 µM).
Turning to `C=C[C@]1(C)C=C2CC[C@]3(C)[C@](C)(CC[C@H](C(C)=O)[C@]3(C)O)[C@@]2(C)CC1`, the MIC in test [1] is 50 µg/mL (≈ 145 µM).
